{"data": "Published values pooled from the literature", "MAOA": "Amine oxidase [flavin-containing] A (MAOA, Homo sapiens, UniProt P21397)", "CTSS": "Cathepsin S (CTSS, Homo sapiens, UniProt P25774)"}
{"Compound": "C#Cc1n[nH]c2c(-c3cn([C@@H](C)c4ccccc4)c(=O)[nH]c3=O)cc(F)cc12", "target": "Focal adhesion kinase 1 (PTK2, Homo sapiens, UniProt Q05397)", "test": "enzyme activity, inhibitor", "conditions": "0.1 µM", "inhibition": "3.8%"}
{"Compound": "O=c1ccoc2ccc(OCCCCN3CCCCC3)cc12", "target": "MAOA", "test": "enzyme activity, inhibitor, fluorescence", "conditions": "10 µM", "inhibition": "16%"}
{"Compound": "Nc1ncnc2c1ncn2[C@@H]1O[C@H](CNS(=O)(=O)c2ccc3ccccc3c2)[C@@H](O)[C@H]1O", "target": "Protein arginine N-methyltransferase 3 (PRMT3, Homo sapiens, UniProt O60678)", "test": "enzyme activity, inhibitor", "conditions": "10 µM", "inhibition": "-5%"}
{"Compound": "CN(C)C(=O)COC(=O)Cc1ccc(OC(=O)c2ccc(NC(=N)N)cc2)cc1", "target": "CTSS", "test": "enzyme activity, inhibitor", "conditions": "10 µM", "inhibition": "3%"}
{"Compound": "c1ccc(C(NCCNC(c2ccccc2)c2ccccc2)c2ccccc2)cc1", "target": "MAOA", "test": "cell-free assay, inhibitor", "conditions": "10 µM", "inhibition": "11%"}
{"Compound": "CCOC(=O)c1ccc(OC(=O)CCCCCNC(=N)N)cc1", "target": "CTSS", "test": "enzyme activity, inhibitor", "conditions": "10 µM", "inhibition": "4%"}
{"Compound": "CN1CCN(CCCCOc2ccc3occc(=O)c3c2)CC1", "target": "MAOA", "test": "enzyme activity, inhibitor, fluorescence", "conditions": "10 µM", "inhibition": "5%"}
{"Compound": "CCN(CC)CCCC[C@H](NC(=O)[C@H](CC(C)C)NC(=O)[C@H](C)NC(=O)[C@H](Cc1ccccc1)NC(=O)c1ccc(C(C)(C)C)cc1)C(=O)N[C@@H](CO)C(=O)OC", "target": "Kappa-type opioid receptor (Oprk1, Rattus norvegicus, UniProt P34975)", "test": "ligand displacement, radioligand", "conditions": "10 µM", "inhibition": "91%"}
{"Compound": "CN(CCN1CCC(OC(=O)Nc2ccccc2-c2ccccc2)CC1)C(=O)c1ccc(CN2CCC(C(N)=O)CC2)cc1", "target": "MAOA", "test": "enzyme activity, inhibitor", "conditions": "1 µM", "inhibition": "-2%"}
{"Compound": "Clc1ccc2c(C3CCN(CCc4c[nH]c5ccccc45)CC3)c[nH]c2c1", "target": "Alpha-1A adrenergic receptor (ADRA1A, Homo sapiens, UniProt P35348)", "test": "ligand displacement, radioligand", "conditions": "10 µM", "inhibition": "108%"}
{"Compound": "N=C(N)c1ccc2cc(OC(=O)c3ccc(N=C(N)N)cc3)ccc2c1", "target": "Ubiquitin carboxyl-terminal hydrolase 2 (USP2, Homo sapiens, UniProt O75604)", "test": "enzyme activity, inhibitor", "conditions": "10 µM", "inhibition": "0%"}
{"Compound": "C#Cc1n[nH]c2c(-c3cn(C(C)c4ccccn4)c(=O)[nH]c3=O)cc(F)cc12 (stereo not shown)", "target": "High affinity nerve growth factor receptor (NTRK1, Homo sapiens, UniProt P04629)", "test": "enzyme activity, inhibitor", "conditions": "1 µM", "inhibition": "13.1%"}
{"Compound": "O=C(Nc1cccnn1)N1CCN([C@@H]2CCOc3cc(C(F)(F)F)ccc32)CC1", "target": "Angiotensin-converting enzyme 2 (ACE2, Homo sapiens, UniProt Q9BYF1)", "test": "enzyme activity, inhibitor", "conditions": "20 µM", "inhibition": "3%"}
{"Compound": "CC(C)C[C@H](NC(=O)[C@H]1O[C@@H]1C(=O)O)C(=O)NCCCCN=C(N)N", "target": "CTSS", "test": "enzyme activity, inhibitor", "conditions": "50 nM", "inhibition": "81%"}
{"Compound": "COCc1c(-c2cc3cc(C)cc(OC)c3s2)c2c(N)ncnn2c1CN1CCNC(=O)C1", "target": "MAOA", "test": "enzyme activity, inhibitor", "conditions": "10 µM", "inhibition": "-3%"}
{"Compound": "Cn1cc(-c2cccc(N3CCc4c(sc5c4CC(C)(C)C5)C3=O)c2CO)cc(Nc2ccncn2)c1=O", "target": "Cyclin-dependent kinase 5, with p25 (CDK5, Homo sapiens, UniProt Q00535)", "test": "enzyme activity, inhibitor", "conditions": "1 µM", "inhibition": "2%"}
